Reference: ChEMBL document CHEMBL1125823, “2-Phenylindole-linked [2-(aminoalkyl)pyridine]dichloroplatinum(II): complexes with a selective action on estrogen receptor positive mammary tumors” (1991)

Columns and labels:
Mus musculus [1] = species on record: Mus musculus; assay: Anti-tumor activity in hormone-dependent transplant MXT mammary tumor bearing mice at 12.2 mg (control=197+/-130); type: functional
[2] = molecular target: T1, Estrogen receptor (Mus musculus) (UniProt O08537+P19785); assay: Anti-uterotrophic effect in hormone-dependent transplant MXT bearing mice as relative uterine weight in treated and control mice at 12.2 mg (control=100+/-24); type: functional
MCF7 [3] = assay: Effect on Estrogen receptor positive MCF-7 human breast cancer cell proliferation at 5x10E-6M (control = 62.7+/-8.8); type: functional
Procedure, shortened: (§1)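 MCF-7 cells were kept in MEM with 5% charcoal-treated newborn calf serum and phenol red for 2 weeks, then about 2×10^4 cells were plated per well. Compounds in 0.1% DMF were added 2 days later and renewed on day 4; DMF alone served as control. Coulter cell counts were taken on day 5; mean of six dishes ± SD; % T/C.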

[4] = molecular target: T1, Estrogen receptor (Mus musculus); assay: Percent inhibition of estrone stimulated uterotrophic effect in mice at 150 ug; type: functional
Procedure, shortened: (§2)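 Immature mice given test compound per animal sc on three consecutive days together with 0.4 μg estrone/animal/day. Killed 24 h after last injection; uteri fixed in Bouin, dried 100 °C 24 h and weighed. Inhibition = 100 − [(W_S,T − W_V)/(W_S − W_V) × 100] using relative uterus weights; 6-10 animals; Wilcoxon-Mann-Whitney U test.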

Mus musculus [5] = species on record: Mus musculus; assay: Relative tumor weight in treated compared to control mice bearing hormone-dependent transplanted MXT mammary tumors at 12.2 mg
MCF7 [6] = assay: Effect on Estrogen receptor positive MCF-7 human breast cancer cell proliferation at 5x10E-7M; type: functional; procedure, shortened: as §1
MCF7 [7] = assay: Effect on [3H]thymidine incorporation into estrogen receptor positive MCF-7 human breast cancer cells at 5x10E-6M (control = 48.6+/-3.6); type: functional
Procedure, shortened: (§3)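 MCF-7 cells in improved MEM with glutamine, gentamycin and 5% newborn calf serum, switched to charcoal-treated serum two weeks ahead; phenol red present; 37 °C, 5% CO2. About 2×10^4 cells plated per well; compound in 0.1% DMF added 2 days later, renewed on day 4; labelled 3 days later with 1 μCi [3H]thymidine per well for 2 h; cpm/dish, mean of six dishes ± SD.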

[8] = molecular target: T1, Estrogen receptor (Mus musculus); assay: Percent inhibition of estrone stimulated uterotrophic effect in mice at 15 ug; type: functional; procedure, shortened: as §2
MCF7 [9] = assay: Effect on Estrogen receptor positive MCF-7 human breast cancer cell proliferation at 5x10E-7M (control = 62.7+/-8.8); type: functional; procedure, shortened: as §1
[10] = molecular target: T1, Estrogen receptor (Mus musculus); assay: Anti-uterotrophic effect in mice as relative uterine weight(mg) at 15 ug; type: functional
Procedure, shortened: (§4)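 Immature mice received the compound sc per animal on three consecutive days, alone or with 0.4 µg estrone per animal per day. Uteri were taken 24 h after the last injection, Bouin-fixed, dried at 100 °C for 24 h and weighed. Relative uterus weight = dry weight (mg)/body weight (g) × 100; mean of 6-10 animals ± SD; Mann-Whitney U test.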

[11] = molecular target: T1, Estrogen receptor (Mus musculus); assay: Uterotrophic effect in mice as relative uterine weight(mg) at 150 ug (control = 14.5+/-2.1); type: functional, tissue-based
Procedure, shortened: (§5)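 Immature mice dosed sc per animal on three consecutive days; vehicle controls. Killed and weighed 24 h after last injection; uteri fixed in Bouin solution 2 h, washed with alcoholic LiCl, dried at 100 °C for 24 h. Relative uterus weight = uterine dry weight (mg)/body weight (g) × 100; mean of 6-10 animals ± SD.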

MCF7 [12] = assay: Effect on [3H]thymidine incorporation into estrogen receptor positive MCF-7 human breast cancer cells at 5x10E-7M (control=48.6+/-3.6); type: functional; procedure, shortened: as §3
MCF7 [13] = assay: Effect on Estrogen receptor positive MCF-7 human breast cancer cell proliferation at 5x10E-6M; type: functional; procedure, shortened: as §1
MCF7 [14] = assay: Effect on [3H]thymidine incorporation into estrogen receptor positive MCF-7 human breast cancer cells at 5x10E-6M; type: functional; procedure, shortened: as §3
[15] = molecular target: T1, Estrogen receptor (Mus musculus); assay: Uterotrophic effect in mice as relative uterine weight(mg) at 15 ug (control = 14.5+/-2.1); type: functional, tissue-based; procedure, shortened: as §5
MCF7 [16] = assay: Effect on [3H]thymidine incorporation into estrogen receptor positive MCF-7 human breast cancer cells at 1x10E-6M (control = 48.6+/-3.6); type: functional
Procedure, shortened: (§6)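 MCF-7 cells were grown in MEM with charcoal-treated 5% newborn calf serum and phenol red, then treated with compounds in 0.1% DMF (renewed on day 4) alongside DMF controls. They were labeled 3 days later with 1 µCi [³H]thymidine per well for 2 h, and incorporated radioactivity per dish was measured; mean of six dishes ± SD; % T/C.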

[17] = molecular target: T1, Estrogen receptor (Mus musculus); assay: Anti-uterotrophic effect in mice as relative uterine weight(mg) at 150 ug; type: functional; procedure, shortened: as §4
MCF7 [18] = assay: Effect on [3H]thymidine incorporation into estrogen receptor positive MCF-7 human breast cancer cells at 1x10E-6M; type: functional; procedure, shortened: as §6
MCF7 [19] = assay: Effect on [3H]thymidine incorporation into estrogen receptor positive MCF-7 human breast cancer cells at 5x10E-7M
MCF7 [20] = assay: Effect on Estrogen receptor positive MCF-7 human breast cancer cell proliferation at 1x10E-6M; type: functional; procedure, shortened: as §1
MCF7 [21] = assay: Effect on Estrogen receptor positive MCF-7 human breast cancer cell proliferation at 1x10E-6M (control = 62.7+/-8.8); type: functional; procedure, shortened: as §1
MCF7 [22] = assay: Effect on [3H]thymidine incorporation into estrogen receptor positive MCF-7 human breast cancer cells at 1x10E-6M (control = 42.6+/-2.8); type: functional; procedure, shortened: as §6
MCF7 [23] = assay: Effect on [3H]thymidine incorporation into estrogen receptor positive MCF-7 human breast cancer cells at 5x10E-6M (control = 42.6+/-2.8); type: functional; procedure, shortened: as §3
MCF7 [24] = assay: Effect on [3H]-thymidine incorporation into estrogen receptor positive MCF-7 human breast cancer cells at 5x10E-7M (control = 42.6+/-2.8); type: functional; procedure, shortened: as §6
MCF7 [25] = assay: Effect on Estrogen receptor positive MCF-7 human breast cancer cell proliferation at 5x10E-7M (control = 63.8+/-9.0); type: functional; procedure, shortened: as §1
[26] = molecular target: T1, Estrogen receptor (Mus musculus); assay: Uterotrophic effect in mice as relative uterine weight(mg) at 150 ug (control = 12.3+/-3.7); type: functional, tissue-based; procedure, shortened: as §5
MCF7 [27] = assay: Effect on Estrogen receptor positive MCF-7 human breast cancer cell proliferation at 5x10E-6M (control = 63.8+/-9.0); type: functional; procedure, shortened: as §1
MCF7 [28] = assay: Effect on Estrogen receptor positive MCF-7 human breast cancer cell proliferation at 1x10E-6M (control = 63.8+/-9.0); type: functional; procedure, shortened: as §1
[29] = molecular target: T1, Estrogen receptor (Mus musculus); assay: Uterotrophic effect in mice as relative uterine weight(mg) at 15 ug (control = 12.3+/-3.7); type: functional, tissue-based; procedure, shortened: as §5
Mus musculus [30] = species on record: Mus musculus; assay: Anti-tumor activity in hormone-dependent transplant MXT mammary tumor bearing mice at 12.5 mg (control=197+/-130); type: functional
MCF7 [31] = assay: Effect on Estrogen receptor positive MCF-7 human breast cancer cell proliferation at 5x10E-6M (control = 24.4+/-3.8); type: functional; procedure, shortened: as §1
MCF7 [32] = assay: Effect on [3H]thymidine incorporation into estrogen receptor positive MCF-7 human breast cancer cells at 5*10e-6 M (control = 10.2+/-1.4); type: functional; procedure, shortened: as §3
MCF7 [33] = assay: Effect on Estrogen receptor positive MCF-7 human breast cancer cell proliferation at 1x10E-6M (control = 24.4+/-3.8); type: functional; procedure, shortened: as §1
[34] = molecular target: T1, Estrogen receptor (Mus musculus); assay: Uterotrophic effect in mice as relative uterine weight(mg) at 150 ug (control = […]+/-1.7); type: functional, tissue-based
[35] = molecular target: T1, Estrogen receptor (Mus musculus); assay: Anti-uterotrophic effect in hormone-dependent transplant MXT bearing mice as relative uterine weight in treated and control mice at 12.5 mg (control=100+/-24); type: functional
[36] = molecular target: T1, Estrogen receptor (Mus musculus); assay: Uterotrophic effect in mice as relative uterine weight(mg) at 15 ug (control = […]+/-1.7); type: functional, tissue-based
MCF7 [37] = assay: Effect on [3H]thymidine incorporation into estrogen receptor positive MCF-7 human breast cancer cells at 1*10^-6 M (control = 10.2+/-1.4); type: functional; procedure, shortened: as §6
Mus musculus [38] = species on record: Mus musculus; assay: Relative tumor weight in treated compared to control mice bearing hormone-dependent transplanted MXT mammary tumors at 12.5 mg

T1 sequence (O08537 whole entry, looked up): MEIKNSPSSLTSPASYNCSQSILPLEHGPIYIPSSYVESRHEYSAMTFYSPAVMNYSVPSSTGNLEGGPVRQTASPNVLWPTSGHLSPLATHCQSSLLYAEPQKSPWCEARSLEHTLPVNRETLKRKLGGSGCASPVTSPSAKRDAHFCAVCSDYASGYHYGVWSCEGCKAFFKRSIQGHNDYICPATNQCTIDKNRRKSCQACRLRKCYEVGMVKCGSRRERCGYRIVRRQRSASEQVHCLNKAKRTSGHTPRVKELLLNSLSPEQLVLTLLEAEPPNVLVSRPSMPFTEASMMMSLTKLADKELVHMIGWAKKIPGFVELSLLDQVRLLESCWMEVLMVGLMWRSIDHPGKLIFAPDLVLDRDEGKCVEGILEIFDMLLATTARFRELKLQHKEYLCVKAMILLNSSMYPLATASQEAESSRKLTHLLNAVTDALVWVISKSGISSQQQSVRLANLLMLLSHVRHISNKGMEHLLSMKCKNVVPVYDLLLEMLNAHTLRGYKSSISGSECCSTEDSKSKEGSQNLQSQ
T1 sequence (P19785 whole entry, looked up): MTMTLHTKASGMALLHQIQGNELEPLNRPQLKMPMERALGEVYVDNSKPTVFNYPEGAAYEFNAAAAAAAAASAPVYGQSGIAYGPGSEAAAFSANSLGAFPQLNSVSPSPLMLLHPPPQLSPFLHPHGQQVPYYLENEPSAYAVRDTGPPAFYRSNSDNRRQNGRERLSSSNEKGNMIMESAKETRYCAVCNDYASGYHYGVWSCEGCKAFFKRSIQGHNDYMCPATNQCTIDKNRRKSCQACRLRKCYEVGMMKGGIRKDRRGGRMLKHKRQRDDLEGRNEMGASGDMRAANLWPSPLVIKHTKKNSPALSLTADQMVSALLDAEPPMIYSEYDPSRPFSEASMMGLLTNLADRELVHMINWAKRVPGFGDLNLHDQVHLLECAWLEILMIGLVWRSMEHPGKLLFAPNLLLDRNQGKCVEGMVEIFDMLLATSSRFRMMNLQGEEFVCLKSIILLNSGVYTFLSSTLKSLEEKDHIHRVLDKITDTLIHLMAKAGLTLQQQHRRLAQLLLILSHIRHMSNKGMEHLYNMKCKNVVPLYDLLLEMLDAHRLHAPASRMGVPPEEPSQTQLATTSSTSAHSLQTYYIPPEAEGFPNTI

Row | inhibition [4] [%] | inhibition [8] [%] | Relative uterus weight [10] [mg] | Relative uterus weight [17] [mg] | Compound | T/C (MCF7 [6]) [%] | T/C (MCF7 [13]) [%] | T/C (MCF7 [14]) [%] | T/C (MCF7 [18]) [%] | T/C (MCF7 [19]) [%] | T/C (MCF7 [20]) [%] | other results
1 | 5 | 18 | 40.6 | 46.1 | Oc1ccc(-c2cc3cc(O)ccc3n2CCCCCCNCc2ccccn2)cc1 | 54 | 31 | 20 | 41 | 47 | 53 | Tumor weight (Mus musculus [1]): 158 mg; T/C [2]: 78%; Cell no/dish (MCF7 [3]): 195000; T/C (Mus musculus [5]): 80%; Activity (MCF7 [7]): 9600; Cell no/dish (MCF7 [9]): 335000; Relative uterus weight [11]: 22.1 mg; [3H] thymidinecpm/dish (MCF7 [12]): 22800; Relative uterus weight [15]: 13.6 mg; Activity (MCF7 [16]): 20000; Cell no/dish (MCF7 [21]): 334000
2 | 48 | 11 | 41.9 | 29.4 | Cc1c(-c2ccc(O)cc2)n(CCCCCCCNCc2ccccn2)c2ccc(O)cc12 | 58 | 23 | 5 | 27 | 34 | 41 | Activity (MCF7 [22]): 11300; Activity (MCF7 [23]): 2200; [3H] thymidinecpm/dish (MCF7 [24]): 14500; Cell no/dish (MCF7 [25]): 369000; Relative uterus weight [26]: 19 mg; Cell no/dish (MCF7 [27]): 146000; Cell no/dish (MCF7 [28]): 264000; Relative uterus weight [29]: 15.2 mg
3 | 77 | 39 | 34.2 | 22.4 | Cc1c(-c2ccc(O)cc2)n(CCCCCCNC(C)c2ccccn2)c2ccc(O)cc12 (stereo unspecified) | – | 39 | 12 | 46 | – | 52 | Tumor weight (Mus musculus [30]): 148 mg; Cell no/dish (MCF7 [31]): 95000; Activity (MCF7 [32]): 1200; Cell no/dish (MCF7 [33]): 126000; Relative uterus weight [34]: 20.2 mg; T/C [35]: 96%; Relative uterus weight [36]: 14.6 mg; Activity (MCF7 [37]): 4600; T/C (Mus musculus [38]): 75%
